# Calls of active or inactive are those of the source. The calls are words filed in the database; no cut-off is given here.
# Assays:
# Falcipain 2 = target: T1, Falcipain 2 (Plasmodium falciparum, UniProt Q9N6S8); assay: Inhibition of Plasmodium falciparum recombinant falcipain-2
# T1 sequence (Q9N6S8 whole entry): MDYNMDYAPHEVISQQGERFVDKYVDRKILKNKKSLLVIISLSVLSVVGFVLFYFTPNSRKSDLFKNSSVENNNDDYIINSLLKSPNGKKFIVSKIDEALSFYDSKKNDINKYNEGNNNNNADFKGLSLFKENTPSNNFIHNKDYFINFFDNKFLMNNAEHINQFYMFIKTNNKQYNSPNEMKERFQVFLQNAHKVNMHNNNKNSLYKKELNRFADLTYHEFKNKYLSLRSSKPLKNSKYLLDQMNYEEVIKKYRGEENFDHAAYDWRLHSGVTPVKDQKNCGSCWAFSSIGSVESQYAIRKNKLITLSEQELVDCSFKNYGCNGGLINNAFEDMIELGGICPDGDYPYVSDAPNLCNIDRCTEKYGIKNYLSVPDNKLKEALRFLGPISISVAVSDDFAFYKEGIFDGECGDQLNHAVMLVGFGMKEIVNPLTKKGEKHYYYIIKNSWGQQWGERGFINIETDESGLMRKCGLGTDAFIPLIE
# Procedure, shortened: (§1)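 Equal amounts of recombinant enzyme preincubated 30 min at room temperature with serial inhibitor dilutions from DMSO stocks (DMSO at most 1% in assay) in 100 mM sodium acetate pH 5.5, 10 mM dithiothreitol. Z-Leu-Arg-AMC then added to 25 μM final; fluorescence followed 15 min at room temperature. IC50 taken from percent activity versus concentration plots.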
# [1] = target: T2, Cysteine protease falcipain-3 (Plasmodium falciparum, UniProt Q9NBA7); assay: Inhibition of Plasmodium falciparum recombinant falcipain-3; procedure, shortened: as §1
# T2 sequence (Q9NBA7 whole entry): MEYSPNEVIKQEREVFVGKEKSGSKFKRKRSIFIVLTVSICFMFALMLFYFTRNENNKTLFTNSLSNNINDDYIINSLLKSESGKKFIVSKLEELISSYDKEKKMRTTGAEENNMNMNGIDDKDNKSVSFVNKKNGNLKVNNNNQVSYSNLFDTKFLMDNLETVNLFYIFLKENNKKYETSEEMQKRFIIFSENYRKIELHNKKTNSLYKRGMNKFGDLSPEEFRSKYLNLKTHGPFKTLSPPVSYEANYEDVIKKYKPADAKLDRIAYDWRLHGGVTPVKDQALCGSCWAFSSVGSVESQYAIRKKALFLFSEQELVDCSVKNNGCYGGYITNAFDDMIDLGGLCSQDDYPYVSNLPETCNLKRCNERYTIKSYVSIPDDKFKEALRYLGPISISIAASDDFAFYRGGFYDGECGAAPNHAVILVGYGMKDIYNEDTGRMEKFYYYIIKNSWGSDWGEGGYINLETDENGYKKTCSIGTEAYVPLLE
# Plasmodium falciparum [2] = assay: Antiplasmodial activity against chloroquine-sensitive Plasmodium falciparum D6 after 48 hrs as LDH reporter activity; type: functional, organism-based; details: D6, 48 h
# Procedure, shortened: (§2)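 Asynchronous P. falciparum cultures (2% hematocrit, 2% parasitemia) were exposed to compound dilutions prepared in DMSO. They were incubated 48 h at 37 °C in a humidified chamber under 90% N2, 5% CO2, 5% O2. Growth was read as parasite lactate dehydrogenase activity using Malstat reagent. Medium-only and erythrocyte-only wells were included, with chloroquine and artemisinin as positive and DMSO as negative controls.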
# Plasmodium falciparum [3] = assay: Antiplasmodial activity against chloroquine-resistant Plasmodium falciparum W2 as LDH activity after 48 hrs; type: functional, organism-based; details: W2, 48 h; procedure, shortened: as §2
# [4] = target: T3, Cysteine protease (Leishmania donovani) (UniProt Q95WR6); assay: (§3) Inhibition of Leishmania donovani cysteine protease
# T3 sequence (whole entry): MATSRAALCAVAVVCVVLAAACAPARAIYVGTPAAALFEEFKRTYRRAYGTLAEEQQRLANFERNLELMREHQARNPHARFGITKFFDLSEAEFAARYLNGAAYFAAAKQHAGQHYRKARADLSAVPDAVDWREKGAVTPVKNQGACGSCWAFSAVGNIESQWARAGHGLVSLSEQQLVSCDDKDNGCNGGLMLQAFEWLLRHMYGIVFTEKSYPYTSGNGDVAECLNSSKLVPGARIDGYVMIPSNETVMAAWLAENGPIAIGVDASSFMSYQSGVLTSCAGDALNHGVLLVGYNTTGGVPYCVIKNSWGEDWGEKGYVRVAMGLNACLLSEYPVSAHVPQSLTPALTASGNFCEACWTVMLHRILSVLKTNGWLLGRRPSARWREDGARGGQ
# Leishmania donovani = assay: Antileishmanial activity against Leishmania donovani promastigotes after 72 hrs by Alamar blue assay; type: functional, organism-based
# Procedure, shortened: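 L. donovani promastigote culture at 2 × 10⁶ cells/mL given diluted compounds, incubated 72 h at 26 °C; growth read by Alamar blue. Pentamidine and amphotericin B as reference agents; IC50 computed from growth inhibition curve.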
# Vero = assay: Cytotoxicity against Vero cells at 23.8 ug/mL by Neutral red assay; type: cell-based; details: chlorocebus sabaeus
# Procedure, shortened: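 VERO monkey kidney […] exposed to compounds alongside the antiparasitic assays, viability by Neutral Red uptake; highest concentration tested 23.8 μg/mL; IC50 computed from growth inhibition curve.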
# Cysteine protease = target: T4, Cysteine protease (Leishmania donovani, UniProt Q95WR6); assay: as §3
# T4 sequence (Q95WR6 whole entry): T3 sequence (whole entry)
SMILES,IC50 (Falcipain 2) [µM],IC50 [1] [µM],EC50 (Plasmodium falciparum [2]) [µM],EC50 (Plasmodium falciparum [3]) [µM],Activity [4],Activity (Leishmania donovani),Activity (Vero),IC50 (Leishmania donovani) [µM],IC50 (Cysteine protease) [µM]
O=C(CSc1ccc2ccccc2n1)N/N=C/c1ccc(O)cc1O,63.4,> 50,32.5,67.3,inactive,inactive,Non-toxic,,
Oc1ccc(Nc2nc(-c3cccnc3)cs2)cc1,22.5,> 50,52,50.1,inactive,,Non-toxic,11.5,
CCN(CC)CCCC(C)Nc1ccnc2cc(Cl)ccc12 (stereo not given) [CHLOROQUINE],,,0.009,0.28,,,,,
O=C(Cn1nnc(-c2ccccc2)n1)N/N=C1\C(=O)Nc2ccccc21,27.3,> 50,68.5,43.2,,inactive,Non-toxic,,130
O=C(Nc1cccc(O)c1)c1cccc(S(=O)(=O)Nc2cccc(O)c2)c1,> 50,> 50,35.1,37.7,inactive,,Non-toxic,0.3,
Oc1ccc(/C=N/c2ccc(/N=C/c3ccc(O)cc3O)c(Cl)c2)c(O)c1,2.1,7.5,12.3,20.9,,inactive,Non-toxic,,65.3
O=C(CNC(=O)[C@@H]1COc2ccccc2O1)N/N=C/c1cccs1,26.6,> 50,68.9,68.9,inactive,inactive,Non-toxic,,
Oc1ccc(/C=N/CC/N=C/c2ccc(O)cc2O)c(O)c1,20.8,> 50,46.6,74.9,inactive,inactive,Non-toxic,,
CCCS(=O)(=O)N1CCN(S(=O)(=O)c2ccc3ccccc3c2)CC1,12.4,29.6,> 62.2,> 62.2,inactive,inactive,Non-toxic,,
O=C(N/N=C/c1ccccc1O)c1cccc(C(=O)N/N=C/c2ccccc2O)n1,7,10.5,3.7,6.2,inactive,inactive,Non-toxic,,
CCCc1cc(O)nc(SCC(=O)Nc2ccccc2)n1,,,> 78.4,> 78.4,inactive,inactive,,,
O=C(NCc1ccc(/C=c2/sc3n(c2=O)CCN=3)o1)C(=O)Nc1ccccc1,6.2,11.8,> 60,> 60,inactive,inactive,Non-toxic,,
O=C(CSc1nnnn1-c1ccccc1)Nc1ccc(-n2cnnn2)cc1,7.5,5.4,62.7,50.1,inactive,inactive,Non-toxic,,
O=C(N/N=C/c1ccc(/C=N/NC(=O)c2ccccc2O)cc1)c1ccccc1O,2.2,27.8,31.1,34.8,inactive,inactive,Non-toxic,,

# From ChEMBL document CHEMBL1149285, “Identification of novel parasitic cysteine protease inhibitors using virtual screening. 1. The ChemBridge database” (J Med Chem, 2004)
